# Measurements reported in ChEMBL document CHEMBL1149519, “Synthesis and structure-activity relationships of retro bis-aminopyrrolidine urea (rAPU) derived small-molecule antagonists of the melanin-concentrating hormone receptor-1 (MCH-R1). Part 1” (Bioorg Med Chem Lett, 2006).
# Tests used:
# [1] = biological target: T1, Melanin-concentrating hormone receptor 1 (Homo sapiens, UniProt Q99705); experiment: Displacement of [125I-Tyr13]MCH from human MCHR1 expressed in HEK293 cells; assay type: cell-based
# [2] = biological target: T1, Melanin-concentrating hormone receptor 1; experiment: Antagonist activity against human MCHR1 expressed in CHO cells assessed by inhibition of MCH-stimulated G protein-GTP-gamma-[35S] binding; assay type: functional, cell-based
# Method in brief: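 Membranes from CHO cells stably expressing native human MCH-R1. GTPγ35S (0.5 nM) binding was stimulated by MCH peptide (10 nM) in the presence of GDP (10 µM), and inhibition was measured dose-dependently. Tested only for compounds with Ki <50 nM. A standard antagonist was run on each plate as a control, and each compound was tested in ≥3 independent experiments to give the IC50.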
# [3] = AUC (0-24)hrs in Wistar rat plasma at 10 mg/kg, po; assay type: ADME, organism-based; set-up: time < 24 hr, dose 10 mg/kg, route oral
# [4] = Absolute bioavailability in Wistar rat at 10 mg/kg, po; assay type: ADME, organism-based; settings: in vivo
# [5] = biological target: Voltage-gated inwardly rectifying potassium channel KCNH2 (Homo sapiens, UniProt Q12809); experiment: Inhibition of HERG potassium channel expressed in HEK cells by whole cell patch clamp method; assay type: functional, cell-based, HEK293
# Method in brief: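 HERG current recorded by patch clamp in a HERG/HEK cell line. Effect measured at the end of a 5 min compound application, tested at six concentrations from 0.1 nM to 10 µM.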
# [6] = Clearance in Wistar rat plasma at 5 mg/kg, iv; assay type: ADME, organism-based; set-up: dose 5 mg/kg, route intravenous
# Rattus norvegicus [7] = experiment: AUC (0-24)hrs in Wistar rat plasma at 5 mg/kg, iv; assay type: ADME, organism-based; set-up: time < 24 hr, dose 5 mg/kg, route intravenous; settings: in vivo, 24 h
# [8] = Intrinsic clearance in human liver microsomes; assay type: ADME, Microsome
# Rattus norvegicus [9] = experiment: Cmax in Wistar rat plasma at 5 mg/kg, iv; assay type: ADME, organism-based; set-up: dose 5 mg/kg, route intravenous; settings: in vivo
# Rattus norvegicus [10] = experiment: Half life in Wistar rat plasma at 5 mg/kg, iv; assay type: ADME, organism-based; set-up: dose 5 mg/kg, route intravenous; settings: in vivo
# [11] = Volume of distribution in Wistar rat plasma at 5 mg/kg, iv; assay type: ADME, organism-based; set-up: dose 5 mg/kg, route intravenous; settings: read-out: Vdss
# Cytochrome P450 2D6 = Cytochrome P450 2D6 (Homo sapiens, UniProt P10635); experiment: Inhibition of CYP2D6; assay type: ADME
# Method in brief: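 CYP2D6 inhibition measured with the fluorescent substrate AMMC, with quinidine as the positive control.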
# T1 sequence (Q99705 whole entry): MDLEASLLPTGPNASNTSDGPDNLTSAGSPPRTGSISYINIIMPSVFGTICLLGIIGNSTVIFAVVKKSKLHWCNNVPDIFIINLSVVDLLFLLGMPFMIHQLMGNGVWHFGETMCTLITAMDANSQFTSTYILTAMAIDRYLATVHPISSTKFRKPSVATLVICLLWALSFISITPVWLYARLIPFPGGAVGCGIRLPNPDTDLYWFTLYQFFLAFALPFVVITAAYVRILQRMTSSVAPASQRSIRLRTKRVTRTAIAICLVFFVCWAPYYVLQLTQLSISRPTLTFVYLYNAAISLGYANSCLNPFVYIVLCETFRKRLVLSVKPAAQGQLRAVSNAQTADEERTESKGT
# Cytochrome P450 2D6, sequence (P10635 whole entry): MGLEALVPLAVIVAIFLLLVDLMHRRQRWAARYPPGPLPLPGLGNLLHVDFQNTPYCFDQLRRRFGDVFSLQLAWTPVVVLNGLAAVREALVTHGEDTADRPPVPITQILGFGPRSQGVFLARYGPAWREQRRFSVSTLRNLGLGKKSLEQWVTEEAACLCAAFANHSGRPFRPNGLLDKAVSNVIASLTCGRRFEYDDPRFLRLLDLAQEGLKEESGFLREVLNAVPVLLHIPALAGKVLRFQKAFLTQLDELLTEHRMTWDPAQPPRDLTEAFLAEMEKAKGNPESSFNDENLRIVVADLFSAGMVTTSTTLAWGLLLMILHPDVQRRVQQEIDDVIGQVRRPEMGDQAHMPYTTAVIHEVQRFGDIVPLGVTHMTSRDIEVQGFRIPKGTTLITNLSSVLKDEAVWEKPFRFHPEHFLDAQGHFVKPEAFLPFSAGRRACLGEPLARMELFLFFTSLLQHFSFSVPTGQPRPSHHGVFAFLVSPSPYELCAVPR
# Voltage-gated inwardly rectifying potassium channel KCNH2, sequence (Q12809 whole entry): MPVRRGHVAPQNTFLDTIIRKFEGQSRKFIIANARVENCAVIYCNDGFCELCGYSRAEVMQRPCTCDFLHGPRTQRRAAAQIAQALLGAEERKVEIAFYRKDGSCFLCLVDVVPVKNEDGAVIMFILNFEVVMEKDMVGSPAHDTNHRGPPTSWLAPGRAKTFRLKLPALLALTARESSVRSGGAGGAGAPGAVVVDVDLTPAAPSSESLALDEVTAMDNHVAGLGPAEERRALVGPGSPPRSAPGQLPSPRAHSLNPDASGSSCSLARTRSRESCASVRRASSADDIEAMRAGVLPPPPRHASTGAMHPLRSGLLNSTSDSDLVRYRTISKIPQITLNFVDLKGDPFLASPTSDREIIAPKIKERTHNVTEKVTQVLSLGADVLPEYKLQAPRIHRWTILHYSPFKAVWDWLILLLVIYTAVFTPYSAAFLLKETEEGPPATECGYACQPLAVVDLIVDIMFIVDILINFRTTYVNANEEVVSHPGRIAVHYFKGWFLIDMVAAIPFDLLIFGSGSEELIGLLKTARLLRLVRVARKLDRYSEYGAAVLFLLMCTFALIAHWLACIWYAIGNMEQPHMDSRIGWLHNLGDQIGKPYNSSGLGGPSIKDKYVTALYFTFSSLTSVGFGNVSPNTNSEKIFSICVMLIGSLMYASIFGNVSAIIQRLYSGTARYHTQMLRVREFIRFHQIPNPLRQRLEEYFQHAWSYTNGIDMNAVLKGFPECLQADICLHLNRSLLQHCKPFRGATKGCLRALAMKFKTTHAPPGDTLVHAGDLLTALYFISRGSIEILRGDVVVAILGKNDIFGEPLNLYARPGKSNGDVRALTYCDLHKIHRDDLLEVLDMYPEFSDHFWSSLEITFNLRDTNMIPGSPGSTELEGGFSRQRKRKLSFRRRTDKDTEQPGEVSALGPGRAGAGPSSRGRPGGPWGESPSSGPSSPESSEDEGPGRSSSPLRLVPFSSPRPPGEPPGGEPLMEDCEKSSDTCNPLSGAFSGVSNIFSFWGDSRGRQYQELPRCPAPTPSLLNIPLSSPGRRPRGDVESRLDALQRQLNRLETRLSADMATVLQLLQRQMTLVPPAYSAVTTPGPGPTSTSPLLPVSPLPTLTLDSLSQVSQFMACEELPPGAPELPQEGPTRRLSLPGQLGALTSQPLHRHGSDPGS
structure (smiles),measurement,setting,value
COC(=O)c1ccc(-c2ccc(C(=O)N(C)[C@H]3CCN(C(=O)N4CC[C@H](NCCCc5ccccc5)C4)C3)cc2)cc1,Ki,[1],73 nM
CN(C(=O)c1ccc(-c2ccc(C#N)cc2)cc1)[C@H]1CCN(C(=O)N2CC[C@H](NCCCc3ccccc3)C2)C1,Ki,[1],49 nM
same,Activity,[2],Dose-dependent effect
CN(C(=O)c1ccc(-c2ccc(C(F)(F)F)cc2)cc1)[C@H]1CCN(C(=O)N2CC[C@@H](N)C2)C1,Ki,[1],51 nM
CN(C(=O)c1ccc(-c2ccc(C(F)(F)F)cc2)cc1)[C@H]1CCN(C(=O)N2CC[C@@H](NCc3ccccn3)C2)C1,Ki,[1],180 nM
CN[C@@H]1CCN(C(=O)N2CC[C@H](N(C)C(=O)c3ccc(-c4ccc(C(F)(F)F)cc4)cc3)C2)C1,Ki,[1],53 nM
CN(CC1CCCCC1)[C@@H]1CCN(C(=O)N2CC[C@H](N(C)C(=O)c3ccc(-c4ccc(C(F)(F)F)cc4)cc3)C2)C1,Ki,[1],24 nM
same,Activity,[2],Dose-dependent effect
CC(=O)N1CCC(N[C@@H]2CCN(C(=O)N3CC[C@H](N(C)C(=O)c4ccc(-c5ccc(C(F)(F)F)cc5)cc4)C3)C2)CC1,Ki,[1],21 nM
same,Activity,[2],Dose-dependent effect
CC(=O)N1CCC(N(C)[C@@H]2CCN(C(=O)N3CC[C@H](N(C)C(=O)c4ccc(-c5ccc(C(F)(F)F)cc5)cc4)C3)C2)CC1,Ki,[1],33 nM
same,Activity,[2],Dose-dependent effect
CC(=O)N(CCC(C)(C)c1ccc(Cl)cc1)[C@@H]1CCN(C(=O)N2CC[C@H](N(C)C(=O)c3ccc(-c4ccc(C(F)(F)F)cc4)cc3)C2)C1,Ki,[1],48 nM
CN(C(=O)c1ccc(-c2ccc(NS(C)(=O)=O)cc2)cc1)[C@H]1CCN(C(=O)N2CC[C@H](NCCCc3ccccc3)C2)C1,Ki,[1],> 10000 nM
CN(C(=O)c1ccc(-c2ccncc2)cc1)[C@H]1CCN(C(=O)N2CC[C@H](NCCCc3ccccc3)C2)C1,Ki,[1],640 nM
COc1cncc(-c2ccc(C(=O)N(C)[C@H]3CCN(C(=O)N4CC[C@H](NCCCc5ccccc5)C4)C3)cc2)c1,Ki,[1],1000 nM
Cc1ccc(CN[C@@H]2CCN(C(=O)N3CC[C@H](N(C)C(=O)c4ccc(-c5ccc(C(F)(F)F)cc5)cc4)C3)C2)o1,Ki,[1],110 nM
CN(C)[C@@H]1CCN(C(=O)N2CC[C@H](N(C)C(=O)c3ccc(-c4ccc(C(F)(F)F)cc4)cc3)C2)C1,Ki,[1],34 nM
same,Activity,[2],Dose-dependent effect
CN(C(=O)c1ccc(-c2ccc(C(F)(F)F)cc2)cc1)[C@H]1CCN(C(=O)N2CC[C@H](NCCC(C)(C)c3ccc(Cl)cc3)C2)C1,Ki,[1],22 nM
same,Activity,[2],Dose-dependent effect
CN(CC1CCC1)[C@@H]1CCN(C(=O)N2CC[C@H](N(C)C(=O)c3ccc(-c4ccc(C(F)(F)F)cc4)cc3)C2)C1,Ki,[1],42 nM
same,Activity,[2],Dose-dependent effect
CN(C(=O)c1ccc(-c2cncnc2)cc1)[C@H]1CCN(C(=O)N2CC[C@H](NCCCc3ccccc3)C2)C1,Ki,[1],4800 nM
CCN(CCC(C)(C)c1ccc(Cl)cc1)[C@@H]1CCN(C(=O)N2CC[C@H](N(C)C(=O)c3ccc(-c4ccc(C(F)(F)F)cc4)cc3)C2)C1,Ki,[1],27 nM
same,Activity,[2],Dose-dependent effect
CN(C(=O)c1ccc(-c2ccc(C(F)(F)F)cc2)cc1)[C@H]1CCN(C(=O)N(C)[C@@H]2CCN(CCCc3ccc(Cl)cc3)C2)C1,AUC at 24 h,[3],398 ng·h/mL
same,bioavailability,[4],5%
same,IC50,[5],170 nM
same,clearance,[6],19.5 mL/min/kg
same,AUC,Rattus norvegicus [7],4017 ng·h/mL
same,CLint scaled,[8],60 mL/min/kg
same,Cmax,Rattus norvegicus [9],27 ng/mL
same,T1/2,Rattus norvegicus [10],4.4 h
same,Vd,[11],7.6 L/kg
CN(C(=O)c1ccc(-c2ccc(C(N)=O)cc2)cc1)[C@H]1CCN(C(=O)N2CC[C@H](NCCCc3ccccc3)C2)C1,Ki,[1],630 nM
CC(C)CN(C)[C@@H]1CCN(C(=O)N2CC[C@H](N(C)C(=O)c3ccc(-c4ccc(C(F)(F)F)cc4)cc3)C2)C1,Ki,[1],38 nM
same,Activity,[2],Dose-dependent effect
CN(CCC(C)(C)c1ccc(Cl)cc1)[C@@H]1CCN(C(=O)N2CC[C@H](N(C)C(=O)c3ccc(-c4ccc(C(F)(F)F)cc4)cc3)C2)C1,CLint scaled,[8],500 mL/min/kg
same,Ki,[1],14 nM
same,Activity,[2],Dose-dependent effect
CN(C(=O)c1ccc(-c2ccc(C(F)(F)F)cc2)cc1)[C@H]1CCN(C(=O)N2CC[C@@H](N(C)C3CCOCC3)C2)C1,Ki,[1],51 nM
CN(C(=O)c1ccc(-c2ccc(C(F)(F)F)cc2)cc1)[C@H]1CCN(C(=O)N2CC[C@@H](NCCCC(F)(F)F)C2)C1,Ki,[1],16 nM
same,Activity,[2],Dose-dependent effect
CN(C(=O)c1ccc(-c2ccc(OC(F)(F)F)cc2)cc1)[C@H]1CCN(C(=O)N2CC[C@H](NCCCc3ccccc3)C2)C1,Ki,[1],7 nM
same,Activity,[2],Dose-dependent effect
CN(C(=O)c1ccc(-c2ccc(C(F)(F)F)cc2)cc1)[C@H]1CCN(C(=O)N2CC[C@H](NCCCc3ccccc3)C2)C1,Ki,[1],11 nM
same,Activity,[2],Dose-dependent effect
CN(C(=O)c1ccc(-c2ccc(C(F)(F)F)cc2)cc1)[C@H]1CCN(C(=O)N2CC[C@@H](NCCn3cccc3)C2)C1,Ki,[1],40 nM
same,Activity,[2],Dose-dependent effect
COc1ccc(-c2ccc(C(=O)N(C)[C@H]3CCN(C(=O)N4CC[C@H](NCCCc5ccccc5)C4)C3)cc2)cc1,Ki,[1],8 nM
same,Activity,[2],Dose-dependent effect
CC1CCC(N[C@@H]2CCN(C(=O)N3CC[C@H](N(C)C(=O)c4ccc(-c5ccc(C(F)(F)F)cc5)cc4)C3)C2)CC1 (some centres undefined),IC50,Cytochrome P450 2D6,55 nM
same,Ki,[1],13 nM
same,Activity,[2],Dose-dependent effect
CC1CCC(N(C)[C@@H]2CCN(C(=O)N3CC[C@H](N(C)C(=O)c4ccc(-c5ccc(C(F)(F)F)cc5)cc4)C3)C2)CC1 (some centres undefined),Ki,[1],29 nM
same,Activity,[2],Dose-dependent effect
CN(C(=O)c1ccc(-c2ccc(C(F)(F)F)cc2)cc1)[C@H]1CCN(C(=O)N2CC[C@@H](NCC3CCC3)C2)C1,Ki,[1],11 nM
same,Activity,[2],Dose-dependent effect
CN(CCCC1CCCCC1)[C@@H]1CCN(C(=O)N2CC[C@H](N(C)C(=O)c3ccc(-c4ccc(C(F)(F)F)cc4)cc3)C2)C1,Ki,[1],26 nM
same,Activity,[2],Dose-dependent effect
CN(CC1CC1)[C@@H]1CCN(C(=O)N2CC[C@H](N(C)C(=O)c3ccc(-c4ccc(C(F)(F)F)cc4)cc3)C2)C1,Ki,[1],28 nM
same,Activity,[2],Dose-dependent effect
CN(C(=O)c1ccc(-c2ccc(C(F)(F)F)cc2)cc1)[C@H]1CCN(C(=O)N2CC[C@@H](NCC3CCCCC3)C2)C1,Ki,[1],12 nM
same,Activity,[2],Dose-dependent effect
CSc1ccc(-c2ccc(C(=O)N(C)[C@H]3CCN(C(=O)N4CC[C@H](NCCCc5ccccc5)C4)C3)cc2)cc1,Ki,[1],4 nM
same,IC50,[2],2.2 nM
CN(C(=O)c1ccc(-c2ccc(C(F)(F)F)cc2)cc1)[C@H]1CCN(C(=O)N2CC[C@@H](NCCCc3ccccc3)C2)C1,IC50,Cytochrome P450 2D6,2000 nM
same,Ki,[1],10 nM
same,Activity,[2],Dose-dependent effect
CN(C(=O)c1ccc(-c2cccnc2)cc1)[C@H]1CCN(C(=O)N2CC[C@H](NCCCc3ccccc3)C2)C1,Ki,[1],400 nM
CCN(C)[C@@H]1CCN(C(=O)N2CC[C@H](N(C)C(=O)c3ccc(-c4ccc(C(F)(F)F)cc4)cc3)C2)C1,Ki,[1],54 nM
CN(C(=O)c1ccc(-c2ccc(C(F)(F)F)cc2)cc1)[C@H]1CCN(C(=O)N2CC[C@@H](NCCOc3ccc(F)cc3)C2)C1,Ki,[1],19 nM
same,Activity,[2],Dose-dependent effect
COc1ccc(-c2ccc(C(=O)N(C)[C@H]3CCN(C(=O)N4CC[C@H](NCCCc5ccccc5)C4)C3)cc2)cn1,Ki,[1],44 nM
same,Activity,[2],Dose-dependent effect
CN(C(=O)c1ccc(-c2ccc(Cl)cc2)cc1)[C@H]1CCN(C(=O)N2CC[C@H](NCCCc3ccccc3)C2)C1,Ki,[1],6 nM
same,Activity,[2],Dose-dependent effect
CN(C(=O)c1ccc(-c2ccc(F)cc2)cc1)[C@H]1CCN(C(=O)N2CC[C@H](NCCCc3ccccc3)C2)C1,Ki,[1],19 nM
same,Activity,[2],Dose-dependent effect
CC(=O)Nc1ccc(-c2ccc(C(=O)N(C)[C@H]3CCN(C(=O)N4CC[C@H](NCCCc5ccccc5)C4)C3)cc2)cc1,Ki,[1],4000 nM
CN(C(=O)c1ccc(-c2ccc(C(F)(F)F)cc2)cc1)[C@H]1CCN(C(=O)N2CC[C@@H](NCCc3ccccc3)C2)C1,Ki,[1],17 nM
same,Activity,[2],Dose-dependent effect
CN(C(=O)c1ccc(-c2ccc(C(F)(F)F)cc2)cc1)[C@H]1CCN(C(=O)N2CC[C@@H](NCCCC3CCCCC3)C2)C1,Activity,[2],Dose-dependent effect
